Compounds with a hit are over-represented: about 5.8% of the library has one in this group of screens.
WT yeast gro inh – growth inhibition of WT strain, primary screen, mitochondrial fusion inhibitor project, WT and mutant strains, chemical genetic; inhibition, % at 10 µM; actives 2.1% (n = 190,000); AID 1362, 2008; mitochondrial fusion phenotypic screen; in the data active means inhibition above about 58%; tested in S. cerevisiae
Cl transport mod – KCC2 cotransporter modulators, thallium flux, primary screen, cell-based, HEK293 KCC2, FluoZin-2 fluorescence, MLSMR; B-score of Tl+ flux slope (higher = more flux/activation; lower = inhibition) at 10 µM; AID 1456, 2008; KCC2 cells, thallium flux FluoZin-2 fluorescence; actives 2.2% (n = 190,000); Solute carrier family 12 member 5 (Homo sapiens), Q9H2X9;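 active means thallium flux slope and its plate-corrected score both differing from the plate sample mean at a set confidence after two filtering rounds, in either direction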;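 further: slope of fluorescence scaled to starting intensity during 10 to 20 s after thallium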
ROMK mod – ROMK potassium channel modulators, primary screen, cell-based, thallium flux, MLSMR library | B-score at 10 µM | actives 2% (n = 130,000) | Tet-inducible ROMK, thallium flux fluorescence; actives lie on both sides | AID 1918, 2009 | ATP-sensitive inward rectifier potassium channel 1 (Homo sapiens), P48048;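 active means signal ratio slope over the read window, or its plate-corrected B-score, at least 3 SD from the plate mean, either direction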;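 further: B-score of the F/F0 ratio slope over 7 to 12 s after thallium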
14-3-3 Bad inh – inhibitors of 14-3-3 zeta/Bad binding, primary screen, biochemical, TR-FRET, bovine 14-3-3 zeta | actives 0.71% (n = 220,000) | TR-FRET 14-3-3zeta/Dy647-pBad peptide displacement, 1 h | inhibition, % at 21.7 µM | 14-3-3 protein zeta/delta (Bos taurus), P63103;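 active means inhibition above about 70%, limit read from the data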;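 further: 0% = full 14-3-3 plus peptide FRET controls and 100% = background without 14-3-3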
Target sequence (P63103 whole entry, looked up): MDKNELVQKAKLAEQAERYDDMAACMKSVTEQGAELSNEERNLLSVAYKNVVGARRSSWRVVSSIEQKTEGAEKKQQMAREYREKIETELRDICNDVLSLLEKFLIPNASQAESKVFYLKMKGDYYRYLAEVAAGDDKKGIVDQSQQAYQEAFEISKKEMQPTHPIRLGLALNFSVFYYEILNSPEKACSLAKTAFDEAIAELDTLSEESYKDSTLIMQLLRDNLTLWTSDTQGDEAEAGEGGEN
p47phox inh – p47phox/p22phox peptide binding inhibitors, primary screen, biochemical, uHTS, NADPH oxidase regulatory subunit; Neutrophil cytosol factor 1 (Homo sapiens), P14598; fluorescence polarization, 2 h; inhibition, % at 24.7 µM; actives 0.53% (n = 220,000);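 active means inhibition above about 30%, limit read from the data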;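 further: 0% = p47phox with labelled peptide and 100% = labelled peptide alone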
Target sequence (P14598 whole entry, looked up): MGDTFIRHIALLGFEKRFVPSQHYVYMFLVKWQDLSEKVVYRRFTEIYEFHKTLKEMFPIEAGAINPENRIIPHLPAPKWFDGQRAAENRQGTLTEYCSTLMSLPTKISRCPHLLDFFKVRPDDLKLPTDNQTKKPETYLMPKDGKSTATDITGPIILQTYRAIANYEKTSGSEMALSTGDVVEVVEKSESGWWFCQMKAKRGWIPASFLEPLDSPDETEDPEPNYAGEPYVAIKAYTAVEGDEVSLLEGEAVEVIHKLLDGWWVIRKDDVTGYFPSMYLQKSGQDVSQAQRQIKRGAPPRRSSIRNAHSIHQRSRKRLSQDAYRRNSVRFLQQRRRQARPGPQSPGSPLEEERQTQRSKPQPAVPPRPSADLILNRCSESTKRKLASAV
RBBP9 inhibitor – human RBBP9 inhibitors, primary screen, biochemical, fluorescence polarization, FP-Rh probe, HTS; actives 0.2% (n = 220,000); recombinant RBBP9; inhibition, % at 7.94 µM; Serine hydrolase RBBP9 (Homo sapiens), O75884;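 active means inhibition above the campaign mean of all tested compounds plus 3 SD, cut at about 14% in these data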;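 further: plate controls were DMSO wells with RBBP9 for no effect and wells lacking RBBP9 protein for full effect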
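System: RBBP9 protein | Quantity: 2.5 µM RBBP9 dispensing solution, before mixing | Reagent: FP-Rh probe, 375 nM dispensing solution | Timing: Enzyme-compound preincubation 30 min, then probe labeling 45 min, 25 °C | Measured by: Fluorescence polarization | Read-out: % inhibition | Replication: One well per compound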
* hit, by the source's call; [ ] = remark or other dose.

Oc1c(Cl)cc(Cl)c2c1NCCC2 was read as WT yeast gro inh 42, Cl transport mod 14*, 14-3-3 Bad inh 18, p47phox inh -1 and RBBP9 inhibitor 9.
CCCCSc1nnc(-c2ccc(C)cc2)c2ccccc12 was read as WT yeast gro inh 78*, Cl transport mod 0.73, ROMK mod 0.44, 14-3-3 Bad inh -2, p47phox inh -9 and RBBP9 inhibitor -7.
Screening COCCN(C(=S)Nc1ccc(C)cc1)C(C)c1cccnc1 (centres undefined) returned WT yeast gro inh -5, Cl transport mod -0.13, ROMK mod 0.51, 14-3-3 Bad inh -10, p47phox inh -7 and RBBP9 inhibitor 1.
`CC(C)[C@H](NC(=O)CCCn1nnc2ccccc2c1=O)C(=O)O` gave Cl transport mod 1.4, 14-3-3 Bad inh 1, p47phox inh -10 and RBBP9 inhibitor 1.
`Cc1ccc(NC(=O)Nc2ncnc3nc[nH]c23)cc1` gave Cl transport mod -0.85, ROMK mod -0.7, 14-3-3 Bad inh -1, p47phox inh 2 and RBBP9 inhibitor 8.
COc1ccc2c(c1)[nH]c1c(N3CCN(Cc4ccc5c(c4)OCO5)CC3)ncnc12 was read as WT yeast gro inh 1, ROMK mod -1.7, 14-3-3 Bad inh 3, p47phox inh -10 and RBBP9 inhibitor -2.
CC(=O)N1CCN(c2ccc(Nc3ncnc4c3oc3ccccc34)cc2)CC1 was read as WT yeast gro inh 0, Cl transport mod -0.45, 14-3-3 Bad inh 70, p47phox inh 2 and RBBP9 inhibitor -5.
COC(=O)c1c(NC(=O)CSc2ccccc2N)sc(C)c1C was read as WT yeast gro inh 7, Cl transport mod -0.23, ROMK mod 0.0054, 14-3-3 Bad inh -6, p47phox inh 3 and RBBP9 inhibitor -5.
Screening Cc1cccn2c(=O)c(/C=C(\C#N)C(=O)NCc3ccccc3)c(N3CCC(C(N)=O)CC3)nc12 returned Cl transport mod -0.27, 14-3-3 Bad inh 13, p47phox inh -4 and RBBP9 inhibitor -7.
C/C(=N\NC(=O)c1cccc(Cl)c1)c1cccc(NC(=O)c2ccco2)c1 was read as WT yeast gro inh 1, Cl transport mod -0.87, 14-3-3 Bad inh 9, p47phox inh -7 and RBBP9 inhibitor -2.
Screening Cc1cc(C)nc(NC(=O)/C=C/c2ccccc2Cl)n1 returned WT yeast gro inh -1, 14-3-3 Bad inh -5, p47phox inh 1 and RBBP9 inhibitor -2.
`C/C(N)=C(/C#N)C(=O)COC(=O)c1cc(S(=O)(=O)N2CCCCC2)ccc1C` gave WT yeast gro inh 95*, Cl transport mod -0.28, 14-3-3 Bad inh 7, p47phox inh -9 and RBBP9 inhibitor 4.
For CCc1ccccc1N1C[C@@]23C=C[C@@H](O2)C(C(=O)OCC(C)C)[C@H]3C1=O (some centres undefined) the results were WT yeast gro inh 60*, Cl transport mod 0.024, ROMK mod 0.0027, 14-3-3 Bad inh -3, p47phox inh -9 and RBBP9 inhibitor -2.
`COC(=O)C(C(=O)OC)c1ncccc1[N+](=O)[O-]` gave 14-3-3 Bad inh 85*, p47phox inh -3 and RBBP9 inhibitor -2.
For Cc1ccc(-c2nnc3n2CCCCC3)cc1 the results were WT yeast gro inh 74*, Cl transport mod 0.96, ROMK mod 0.024, 14-3-3 Bad inh 2, p47phox inh -4 and RBBP9 inhibitor -7.
CC(C)SCc1cc(N2CCCC2)nc(-c2ccccc2)n1 was read as WT yeast gro inh 58*, Cl transport mod 0.36, ROMK mod -0.76, 14-3-3 Bad inh -16, p47phox inh -19 and RBBP9 inhibitor -11.
`Cc1ccc(NC(=O)CN2C(=O)S/C(=C/c3ccc(O)c([N+](=O)[O-])c3)C2=O)cc1C` gave WT yeast gro inh 51, Cl transport mod -3.7, ROMK mod -1.2, 14-3-3 Bad inh 83*, p47phox inh 16 and RBBP9 inhibitor 5.
Cc1cc(C)c(CSc2ncnc3nc[nH]c23)c(C)c1 was read as WT yeast gro inh 69*, Cl transport mod -0.52, ROMK mod -0.0054, 14-3-3 Bad inh -1, p47phox inh -3 and RBBP9 inhibitor -7.
`CCn1c(SCC(=O)Nc2cccc(C)c2)nc2nc3c(cc2c1=O)COC(C)(C)C3` gave Cl transport mod 0.032, 14-3-3 Bad inh 3, p47phox inh -6 and RBBP9 inhibitor -2.
C/C(=N\NC(=O)c1cccc(S(=O)(=O)N2CCCC2)c1)c1cccs1 was read as WT yeast gro inh 5, Cl transport mod -0.0049, ROMK mod 0.44, 14-3-3 Bad inh -13, p47phox inh -2 and RBBP9 inhibitor -3.
For COc1ccc(C(=O)Nc2cccc(-c3cc4ccccc4oc3=O)c2)cc1[N+](=O)[O-] the results were WT yeast gro inh 11, Cl transport mod 1.4, 14-3-3 Bad inh 75*[fluorescence artefact?], p47phox inh 32* and RBBP9 inhibitor 0.
Screening CCc1nnc(NC(=O)CSc2ncnc3c2oc2ccccc23)s1 returned WT yeast gro inh 7, 14-3-3 Bad inh 73*, p47phox inh -2 and RBBP9 inhibitor -8.
Cc1ccc(S(=O)(=O)N2CCN(C(=O)CSc3nc(N)cc(=O)[nH]3)CC2)c(C)c1 was read as WT yeast gro inh 0, Cl transport mod 0.22, ROMK mod 0.025, 14-3-3 Bad inh -4, p47phox inh -19 and RBBP9 inhibitor -5.
Screening Cc1nc2ccccc2c(=O)n1NC(=O)C1CC1 returned WT yeast gro inh 0, Cl transport mod -1.2, ROMK mod 0.84, 14-3-3 Bad inh -4, p47phox inh -9 and RBBP9 inhibitor -1.
`O=C(CSc1ncnc2c1oc1ccccc12)Nc1nc2ccccc2s1` gave WT yeast gro inh -18, 14-3-3 Bad inh 6, p47phox inh -27 and RBBP9 inhibitor -6.
O=C(Nc1ccc(Cl)cc1)c1cc2c(cc1O)[nH]c1ccccc12 was read as Cl transport mod 0.63, 14-3-3 Bad inh 1, p47phox inh -22 and RBBP9 inhibitor 12.

Screens: PubChem BioAssay, several laboratories
